Data from ChEMBL document CHEMBL1156332, “Polysubstituted pyrazoles, part 6. Synthesis of some 1-(4-chlorophenyl)-4-hydroxy-1H-pyrazol-3-carbonyl derivatives linked to nitrogenous heterocyclic ring systems as potential antitumor agents” (2010).
Activity calls are given as the source filed them. The rule behind the calls is not given here.

Assays:
Assay type in all cases: functional
[1] = Cytotoxicity against human ovarian cancer cells after 48 hrs by sulforhodamine B assay; conditions: Cancer cell lines
How it was run: (§1)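 NCI five-dose screen: about 60 human tumour lines grouped into nine subpanels were plated and incubated 24 h before dosing. Compounds went in as DMSO stock and were diluted in medium to five final concentrations (0.01–100 µM). Exposure was 48 h continuous at 37 °C, 5% CO₂, followed by TCA fixation and SRB staining read at 515 nm. Per-line GI₅₀, TGI and LC₅₀ came from log concentration–% growth curves, averaged per subpanel as MG-MID.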

SK-OV-3 = assay: Growth inhibition of human SKOV3 cells after 48 hrs by sulforhodamine B assay; conditions: SK-OV-3, 48 h
How it was run: (§2)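 Adherent lines plated and held 24 h at 37 °C, 5% CO2, 100% humidity; time-zero plates TCA-fixed at drug addition. Drugs from DMSO stocks were made into five concentrations by 10-fold or half-log serial dilution and applied for 48 h continuous exposure. Cells were fixed with cold TCA (10% final) for 60 min at 4 °C, then stained with 0.4% SRB in 1% acetic acid for 10 min. Dye was solubilized in 10 mM Tris base and read at 515 nm. GI50 was taken from log concentration–growth curves.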

U-251 = assay: Growth inhibition of human U251 cells after 48 hrs by sulforhodamine B assay; conditions: U-251, 48 h; how it was run: as §2
MDA-MB-435 = assay: Growth inhibition of human MDA-MB-435 cells after 48 hrs by sulforhodamine B assay; conditions: MDA-MB-435, 48 h
How it was run: (§3)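 NCI 60-line panel, five concentrations (0.01–100 µM) from DMSO stock diluted in medium with gentamicin. Cells were plated 24 h before dosing, with time-zero plates fixed at drug addition, then exposed 48 h at 37 °C, 5% CO₂. Adherent cells were fixed with cold TCA (10% final) and suspension cells with 16% TCA. Staining used 0.4% SRB, solubilised in 10 mM Tris and read at 515 nm. GI₅₀ was taken from log concentration–% growth curves.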

HCC 2998 = assay: Growth inhibition of human HCC2998 cells after 48 hrs by sulforhodamine B assay; conditions: HCC 2998, 48 h; how it was run: as §3
MDA-MB-468 = assay: Growth inhibition of human MDA-MB-468 cells after 48 hrs by sulforhodamine B assay; conditions: MDA-MB-468, 48 h; how it was run: as §3
[2] = Cytotoxicity against human CNS cancer cells after 48 hrs by sulforhodamine B assay; conditions: Cancer cell lines; how it was run: as §1
NCI-H460 = assay: Growth inhibition of human NCI-H460 cells after 48 hrs by sulforhodamine B assay; conditions: NCI-H460, 48 h; how it was run: as §3
A549 = assay: Growth inhibition of human A549 cells after 48 hrs by sulforhodamine B assay; conditions: A549, 48 h; how it was run: as §3
K562 = assay: Growth inhibition of human K562 cells after 48 hrs by sulforhodamine B assay; how it was run: as §3
M14 = assay: Growth inhibition of human M14 cells after 48 hrs by sulforhodamine B assay; conditions: M14, 48 h; how it was run: as §3
OVCAR-3 = assay: Growth inhibition of human OVCAR-3 cells after 48 hrs by sulforhodamine B assay; conditions: OVCAR-3, 48 h; how it was run: as §3
[3] = Cytotoxicity against human prostate cancer cells after 48 hrs by sulforhodamine B assay; conditions: Cancer cell lines; how it was run: as §1
HT-29 = assay: Growth inhibition of human HT-29 cells after 48 hrs by sulforhodamine B assay; conditions: HT-29, 48 h; how it was run: as §3
HCT-15 = assay: Growth inhibition of human HCT15 cells after 48 hrs by sulforhodamine B assay; conditions: HCT-15, 48 h; how it was run: as §3
[4] = Cytotoxicity against human leukemia cells after 48 hrs by sulforhodamine B assay; conditions: Leukemia cell; how it was run: as §1
[5] = Cytotoxicity against human renal cancer cells after 48 hrs by sulforhodamine B assay; conditions: Cancer cell lines; how it was run: as §1
RPMI-8226 = assay: Growth inhibition of human RPMI8226 cells after 48 hrs by sulforhodamine B assay; conditions: RPMI-8226, 48 h; how it was run: as §3
HOP-62 = assay: Growth inhibition of human HOP62 cells after 48 hrs by sulforhodamine B assay; conditions: HOP-62, 48 h; how it was run: as §3
OVCAR-8 = assay: Growth inhibition of human OVCAR8 cells after 48 hrs by sulforhodamine B assay; conditions: OVCAR-8, 48 h; how it was run: as §3
OVCAR-5 = assay: Growth inhibition of human OVCAR5 cells after 48 hrs by sulforhodamine B assay; conditions: OVCAR-5, 48 h; how it was run: as §3
LOX IMVI = assay: Growth inhibition of human LOXIMVI cells after 48 hrs by sulforhodamine B assay; how it was run: as §3
SK-MEL-28 = assay: Growth inhibition of human SK-MEL-28 cells after 48 hrs by sulforhodamine B assay; conditions: SK-MEL-28, 48 h; how it was run: as §2
786-0 = assay: Growth inhibition of human 786-0 cells after 48 hrs by sulforhodamine B assay; conditions: 786-0, 48 h; how it was run: as §3
SNB-75 = assay: Growth inhibition of human SNB75 cells after 48 hrs by sulforhodamine B assay; conditions: SNB-75, 48 h; how it was run: as §2
RXF 393 = assay: Growth inhibition of human […] cells after 48 hrs by sulforhodamine B assay; conditions: RXF 393, 48 h; how it was run: as §3
UO-31 = assay: Growth inhibition of human UO31 cells after 48 hrs by sulforhodamine B assay; conditions: UO-31, 48 h; how it was run: as §2
HL-60(TB) = assay: Growth inhibition of human HL-60(TB) cells after 48 hrs by sulforhodamine B assay; conditions: HL-60, 48 h
How it was run: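 NCI 60-cell panel. Cells were preincubated 24 h at 37 °C in 5% CO2, then time-zero plates were TCA-fixed. Drugs were dissolved in DMSO and given at five concentrations (10-fold or half-log dilutions) for 48 h. Suspension cells were fixed with TCA (16% final), stained with 0.4% SRB and read at 515 nm. GI50 is the concentration giving 50% decrease in net growth, taken from log concentration–growth curves.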

SF-268 = assay: Growth inhibition of human SF268 cells after 48 hrs by sulforhodamine B assay; conditions: SF-268, 48 h; how it was run: as §3
A498 = assay: Growth inhibition of human A498 cells after 48 hrs by sulforhodamine B assay; conditions: A498, 48 h; how it was run: as §3
CAKI-1 = assay: Growth inhibition of human Caki1 cells after 48 hrs by sulforhodamine B assay; conditions: CAKI-1, 48 h; how it was run: as §3
SF-539 = assay: Growth inhibition of human SF539 cells after 48 hrs by sulforhodamine B assay; conditions: SF-539, 48 h; how it was run: as §2
[6] = Growth inhibition of human Hs 578T cells after 48 hrs by sulforhodamine B assay; how it was run: as §3
[7] = Cytotoxicity against human breast cancer cells after 48 hrs by sulforhodamine B assay; conditions: Cancer cell lines; how it was run: as §1
SN12C = assay: Growth inhibition of human SN12C cells after 48 hrs by sulforhodamine B assay; how it was run: as §2
T47D = assay: Growth inhibition of human T47D cells after 48 hrs by sulforhodamine B assay; how it was run: as §2
SW-620 = assay: Growth inhibition of human SW620 cells after 48 hrs by sulforhodamine B assay; conditions: SW-620, 48 h; how it was run: as §2
NCI-H23 = assay: Growth inhibition of human NCI-H23 cells after 48 hrs by sulforhodamine B assay; conditions: NCI-H23, 48 h; how it was run: as §3

## O=C(c1nn(-c2ccc(Cl)cc2)cc1O)n1nc(-c2ccco2)cc1C(F)(F)F
[1]
  GI50: 2.18 µM
  TGI: 94.5 µM
SK-OV-3
  GI50: 3.55 µM
U-251
  GI50: 5.86 µM
MDA-MB-435
  GI50: 1.97 µM
HCC 2998
  GI50: 10.5 µM
MDA-MB-468
  GI50: 4.66 µM
[2]
  GI50: 2.99 µM
  TGI: 90.5 µM
NCI-H460
  GI50: 0.78 µM
A549
  GI50: 7.23 µM
K562; K562, 48 h
  GI50: 1.72 µM
M14
  GI50: 4.28 µM
OVCAR-3
  GI50: 1.72 µM
[3]
  GI50: 18.4 µM
HT-29
  GI50: 4.56 µM
HCT-15
  GI50: 1.44 µM
[4]
  GI50: 1.76 µM
  TGI: 80.7 µM
[5]
  GI50: 3.85 µM
  TGI: 75.6 µM
RPMI-8226
  GI50: 1.42 µM
HOP-62
  GI50: 1.98 µM
OVCAR-8
  GI50: 1.88 µM
OVCAR-5
  GI50: 2.6 µM
LOX IMVI
  GI50: 2.37 µM
SK-MEL-28
  GI50: 9.22 µM
786-0
  GI50: 6.6 µM
SNB-75
  GI50: 0.82 µM
RXF 393
  GI50: 0.03 µM
UO-31
  GI50: 3.84 µM
HL-60(TB)
  GI50: 2.42 µM
SF-268
  GI50: 3.63 µM
A498
  GI50: 8.71 µM
CAKI-1
  GI50: 2.43 µM
SF-539
  GI50: 2.81 µM
[6]
  GI50: 0.64 µM
[7]
  GI50: 3.07 µM
  TGI: 77 µM
SN12C
  GI50: 5.18 µM
T47D
  GI50: 4.16 µM
SW-620
  GI50: 4.75 µM
NCI-H23
  GI50: 5.59 µM

## Cc1cc(C)n(C(=O)c2nn(-c3ccc(Cl)cc3)cc2O)n1
[1]
  GI50: 5.27 µM
  TGI: 87.8 µM
SK-OV-3
  GI50: 7.04 µM
U-251
  GI50: 2.68 µM
MDA-MB-435
  GI50: 3.94 µM
HCC 2998
  GI50: 15.1 µM
MDA-MB-468
  GI50: 8.9 µM
[2]
  GI50: 3.13 µM
  TGI: 69.2 µM
NCI-H460
  GI50: 2.38 µM
A549
  GI50: 3.72 µM
K562
  GI50: inactive
M14
  GI50: 4.69 µM
OVCAR-3
  GI50: 1.27 µM
[3]
  GI50: 6.64 µM
HT-29
  GI50: 3.29 µM
HCT-15
  GI50: 3.53 µM
[4]
  GI50: 3.65 µM
  TGI: 74.3 µM
[5]
  GI50: 4.52 µM
  TGI: 71.3 µM
RPMI-8226
  GI50: 3.34 µM
HOP-62
  GI50: 5.21 µM
OVCAR-8
  GI50: 5.96 µM
OVCAR-5
  GI50: 4.98 µM
LOX IMVI
  GI50: 3.94 µM
SK-MEL-28
  GI50: 6.28 µM
786-0
  GI50: 9.64 µM
SNB-75
  GI50: 3.52 µM
RXF 393
  GI50: 4.58 µM
UO-31
  GI50: 3.01 µM
HL-60(TB)
  GI50: 3.96 µM
SF-268
  GI50: 4.13 µM
A498
  GI50: 2.9 µM
CAKI-1
  GI50: 4.23 µM
SF-539
  GI50: 3.05 µM
[6]
  GI50: 3.21 µM
[7]
  GI50: 4.96 µM
SN12C
  GI50: 3.37 µM
T47D
  GI50: 3.66 µM
SW-620
  GI50: 8.02 µM
NCI-H23
  GI50: 3.31 µM

## O=C1CC(=O)N(C(=O)c2nn(-c3ccc(Cl)cc3)cc2O)N1
[1]
  GI50: 1.08 µM
  TGI: 84 µM
SK-OV-3
  GI50: 1.92 µM
U-251
  GI50: 0.18 µM
MDA-MB-435
  GI50: 0.33 µM
HCC 2998
  GI50: 4.74 µM
MDA-MB-468
  GI50: 0.72 µM
[2]
  GI50: 0.33 µM
  TGI: 87.9 µM
NCI-H460
  GI50: 0.31 µM
A549
  GI50: 0.36 µM
K562; K562, 48 h
  GI50: 0.29 µM
M14
  GI50: 0.71 µM
OVCAR-3
  GI50: 0.93 µM
[3]
  GI50: 0.67 µM
HT-29
  GI50: 0.58 µM
HCT-15
  GI50: 0.49 µM
[4]
  GI50: 0.42 µM
  TGI: 10.8 µM
[5]
  GI50: 0.85 µM
  TGI: 71.8 µM
RPMI-8226
  GI50: 0.38 µM
HOP-62
  GI50: 0.51 µM
OVCAR-8
  GI50: 0.64 µM
OVCAR-5
  GI50: 8.08 µM
LOX IMVI
  GI50: 1.37 µM
SK-MEL-28
  GI50: 5.26 µM
786-0
  GI50: 3.77 µM
SNB-75
  GI50: 0.24 µM
RXF 393
  GI50: 0.31 µM
UO-31
  GI50: 0.55 µM
HL-60(TB)
  GI50: 0.77 µM
SF-268
  GI50: 0.51 µM
A498
  GI50: 0.11 µM
CAKI-1
  GI50: 0.65 µM
SF-539
  GI50: 0.37 µM
[6]
  GI50: 0.19 µM
[7]
  GI50: 0.82 µM
  TGI: 79.6 µM
SN12C
  GI50: 0.5 µM
T47D
  GI50: 0.45 µM
SW-620
  GI50: 2.32 µM
NCI-H23
  GI50: 0.49 µM
